Drawing on ChEMBL document CHEMBL1153402, “Pyrido[2,3-e]-1,2,4-triazolo[4,3-a]pyrazin-1-one as a new scaffold to develop potent and selective human A3 adenosine receptor antagonists. Synthesis, pharmacological evaluation, and ligand-receptor modeling studies” (J Med Chem, 2009), this text covers EC50, Activity and Ki for one compound.

In general, pEC50 refers to −log10 of the EC50, conventionally taken in molar units. What is called pKi is −log10 of the Ki, conventionally taken in molar units.

SMILES strings stand for the structures. pEC50, pKi: −log10 of the molar value.

The target of assay [1] is T1, Adenosine receptor A3 (Homo sapiens, UniProt P0DMS8).
T1 sequence (P0DMS8 whole entry): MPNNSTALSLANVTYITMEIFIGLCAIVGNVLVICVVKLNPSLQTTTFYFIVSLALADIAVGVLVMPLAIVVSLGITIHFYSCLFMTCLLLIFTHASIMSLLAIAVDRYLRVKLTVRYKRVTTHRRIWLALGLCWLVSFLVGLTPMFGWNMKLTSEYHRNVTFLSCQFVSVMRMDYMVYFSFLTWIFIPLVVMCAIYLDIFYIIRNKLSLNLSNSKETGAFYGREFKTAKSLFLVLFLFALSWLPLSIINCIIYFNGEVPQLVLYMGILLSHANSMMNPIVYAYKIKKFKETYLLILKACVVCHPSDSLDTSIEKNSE
As to the kind of experiment: Antagonist activity at human adenosine A3 receptor expressed in CHO cells assessed as blockade of NECA-mediated inhibition of forskolin-stimulated cAMP accumulation. Format: functional, cell-based. The gist of the method: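 CHO cells stably expressing hA3, plated 48 h, preincubated 15 min at 37 °C with Ro 20-1724 (20 μM) and adenosine deaminase (1 U/mL). Compound (1 nM–10 μM; DMSO stock diluted in water) added 15 min before 100 nM NECA, with 1 μM forskolin stimulation. Lysis in 0.4 N HCl; cAMP by competitive protein binding with [3H]cAMP. EC50 by sigmoid nonlinear regression; three experiments.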
(cAMP levels reflect the balance of adenylyl cyclase and phosphodiesterase activity.)

Assay [2] addresses T2, Adenosine receptor A1 (Homo sapiens) (UniProt P30542).
T2 sequence (whole entry): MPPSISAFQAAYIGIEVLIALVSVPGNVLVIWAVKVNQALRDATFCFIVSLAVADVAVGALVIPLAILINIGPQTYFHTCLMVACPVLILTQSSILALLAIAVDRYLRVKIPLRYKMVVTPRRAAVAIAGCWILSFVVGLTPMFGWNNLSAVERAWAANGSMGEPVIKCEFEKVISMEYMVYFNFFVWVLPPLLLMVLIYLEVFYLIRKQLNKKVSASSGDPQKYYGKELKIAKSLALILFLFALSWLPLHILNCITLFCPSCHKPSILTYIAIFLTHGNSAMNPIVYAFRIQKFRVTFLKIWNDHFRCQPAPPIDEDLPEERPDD
Briefly: Displacement of [3H]DPCPX from human cloned adenosine A1 receptor expressed in CHO cells at 10 uM. Format: cell-based. The gist of the method: (§1)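 CHO cell membranes stably expressing hA1 or hA2A; radioligands [3H]DPCPX (hA1, Kd 3 nM) and [3H]NECA (hA2A, Kd 30 nM). IC50 from five displacer concentrations in triplicate, nonlinear regression; Ki by Cheng–Prusoff; four separate assays. Single-point values as percent inhibition of specific binding at 10 μM.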
(In general: Displacement assays read how much labelled ligand stays bound in the presence of the test substance.)

Assay [3] has as its target T3, Adenosine receptor A1 (Bos taurus, UniProt P28190).
T3 sequence (P28190 whole entry): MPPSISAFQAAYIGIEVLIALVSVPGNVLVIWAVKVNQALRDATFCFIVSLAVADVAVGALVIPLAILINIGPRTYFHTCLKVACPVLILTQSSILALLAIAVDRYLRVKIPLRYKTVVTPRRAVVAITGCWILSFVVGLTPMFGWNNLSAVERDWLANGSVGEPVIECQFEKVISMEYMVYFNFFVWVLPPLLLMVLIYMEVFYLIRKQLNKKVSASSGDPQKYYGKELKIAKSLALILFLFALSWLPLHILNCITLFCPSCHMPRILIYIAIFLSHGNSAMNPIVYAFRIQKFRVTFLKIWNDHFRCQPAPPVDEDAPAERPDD
As to the kind of experiment: Displacement of [3H]DPCPX from bovine brain cortical membrane adenosine A1 receptor.

Assay [4] addresses Adenosine receptor A2a (Rattus norvegicus) (UniProt P30543). As to the kind of experiment: Displacement of [3H]CGS21680 adenosine A2A receptor in Wistar rat brain membrane at 10 uM. Format: cell membranes.
Assay [5] has as its system Hippocampus. As to the kind of experiment: Neuroprotective effect against 30-mins oxygen-glucose deprivation triggered neuronal injury in Wistar rat hippocampus CA1 region assessed as delay in anoxic depolarization latency at 10 nM relative to control. Format: functional. The gist of the method:
(§2)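 Rat hippocampal slices; CA1 stratum radiatum stimulated (80 μs, 0.066 Hz) with fEPSP at 40–50% of maximum, amplitude expressed as percent of 5 min pre-OGD baseline. OGD: glucose-free aCSF gassed 95% N2/5% CO2 for 7 or 30 min, then reperfusion with oxygenated glucose aCSF. Compound 10 nM (DMSO stock diluted in aCSF) applied 15 min before, during and 5 min after OGD. Anoxic depolarization recorded as negative dc shift, latency from OGD onset; unpaired two-tailed t test.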

Assay [6] has as its system Hippocampus. Briefly: Neuroprotective effect against 7-mins oxygen-glucose deprivation triggered neuronal injury in Wistar rat hippocampal CA1 region assessed as recovery of field excitatory post synaptic potential at 10 nM relative to control. Format: functional. The method in brief:
as §2

Assay [7] concerns the target T4, Adenosine receptor A1 (Rattus norvegicus, UniProt P25099).
T4 sequence (P25099 whole entry): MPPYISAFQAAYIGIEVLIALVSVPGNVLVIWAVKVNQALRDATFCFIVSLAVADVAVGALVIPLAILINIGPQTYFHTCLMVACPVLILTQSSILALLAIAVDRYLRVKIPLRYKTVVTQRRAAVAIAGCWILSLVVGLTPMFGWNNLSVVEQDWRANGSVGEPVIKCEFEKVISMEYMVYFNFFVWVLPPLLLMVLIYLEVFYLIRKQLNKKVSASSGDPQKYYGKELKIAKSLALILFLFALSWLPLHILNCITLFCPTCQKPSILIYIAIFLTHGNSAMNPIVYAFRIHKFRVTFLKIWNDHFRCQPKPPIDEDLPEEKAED
As to the kind of experiment: Displacement of [3H]DPCPX from adenosine A1 receptor in Wistar rat brain membrane. Format: cell membranes. The gist of the method: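 Nonspecific binding defined with 20 μM R-PIA. Filtration on GF/C filters. IC50 by nonlinear regression over five displacer concentrations in triplicate; Ki via Cheng–Prusoff.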

Another assay deals with Adenosine receptor A2a (Homo sapiens, UniProt P29274). Briefly: Displacement of [3H]NECA from human cloned adenosine A2A receptor expressed in CHO cells at 10 uM. Format: cell-based. The gist of the method: as §1
Chain of Adenosine receptor A2a (P29274 whole entry): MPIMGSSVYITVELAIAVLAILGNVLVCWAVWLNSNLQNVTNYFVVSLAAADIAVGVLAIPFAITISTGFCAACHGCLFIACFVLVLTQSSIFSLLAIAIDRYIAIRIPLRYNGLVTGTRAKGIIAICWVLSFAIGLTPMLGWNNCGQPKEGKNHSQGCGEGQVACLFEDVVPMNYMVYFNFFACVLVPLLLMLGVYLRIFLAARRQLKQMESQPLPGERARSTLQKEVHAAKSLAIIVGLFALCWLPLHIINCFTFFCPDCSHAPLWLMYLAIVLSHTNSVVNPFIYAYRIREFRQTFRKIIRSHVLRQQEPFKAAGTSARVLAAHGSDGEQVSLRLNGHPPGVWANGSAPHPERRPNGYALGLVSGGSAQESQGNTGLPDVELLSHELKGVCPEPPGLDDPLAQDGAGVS
In assay [8] the target is T5, Adenosine receptor A3 (Rattus norvegicus) (UniProt P28647).
T5 sequence (whole entry): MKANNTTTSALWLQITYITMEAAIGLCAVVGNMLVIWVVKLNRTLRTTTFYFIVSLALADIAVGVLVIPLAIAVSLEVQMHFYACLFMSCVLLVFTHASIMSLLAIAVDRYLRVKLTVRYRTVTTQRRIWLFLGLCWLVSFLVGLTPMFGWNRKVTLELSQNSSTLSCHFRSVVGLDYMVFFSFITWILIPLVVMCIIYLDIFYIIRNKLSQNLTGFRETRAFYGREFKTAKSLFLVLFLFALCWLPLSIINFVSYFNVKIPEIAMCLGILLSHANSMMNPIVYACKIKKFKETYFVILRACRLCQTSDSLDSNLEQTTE
As to the kind of experiment: Displacement of [125I]AB-MECA from Wistar rat adenosine A3 receptor expressed in HEK293/EBNA cells by gamma-scintillation spectrometry at 1 uM. It counts as cell-based.

For the next assay, the species on record is Bos taurus. As to the kind of experiment: Displacement of [3H]CGS 21680 from bovine striatal membrane adenosine A2A receptor at 20 uM. The method in brief:
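IC50 from five concentrations in triplicate, nonlinear regression; Ki via Cheng–Prusoff from four assays. Single-point values as percent inhibition at 20 μM.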

Assay [9] deals with T1, Adenosine receptor A3. As to the kind of experiment: Displacement of [125I]AB-MECA from human cloned adenosine A3 receptor expressed in CHO cells. Format: cell-based.

Chain of Adenosine receptor A2a (Rattus norvegicus) (P30543 whole entry): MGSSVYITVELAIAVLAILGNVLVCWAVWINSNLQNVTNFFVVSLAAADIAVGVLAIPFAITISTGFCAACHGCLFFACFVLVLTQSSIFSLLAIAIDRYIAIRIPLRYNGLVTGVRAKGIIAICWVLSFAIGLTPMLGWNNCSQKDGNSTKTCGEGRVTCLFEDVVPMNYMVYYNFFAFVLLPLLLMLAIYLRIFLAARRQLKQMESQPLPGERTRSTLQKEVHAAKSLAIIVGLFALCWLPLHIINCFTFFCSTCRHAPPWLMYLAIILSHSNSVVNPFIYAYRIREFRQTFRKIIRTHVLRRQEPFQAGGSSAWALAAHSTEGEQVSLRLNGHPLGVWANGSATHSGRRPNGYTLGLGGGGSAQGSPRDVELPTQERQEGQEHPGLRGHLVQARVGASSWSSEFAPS

With `COc1ccc(-n2nc3c(NC(=O)c4ccccc4)nc4ncccc4n3c2=O)cc1`, the pEC50 at Adenosine receptor A3 [1] is 7.44. Further, the Activity in [2] is 38%; in assay [4], 34%; in the assay with Hippocampus [5] it was 8.9; in the assay with Hippocampus [6], 77.6%; at Adenosine receptor A2a, 27%; in assay [8] it was 0%. This compound gave an Activity in the assay filed under Bos taurus of 7%. The results for the pKi on Adenosine receptor A1 [3], at Adenosine receptor A1 [7] and at Adenosine receptor A3 [9] were 6.45, 6.23 and 8.34, respectively.
